Measurements reported in ChEMBL document CHEMBL2384977, “Synthesis and biological evaluation of novel styryl benzimidazole derivatives as probes for imaging of neurofibrillary tangles in Alzheimer's disease” (Bioorg Med Chem, 2013).

Columns and labels:
[1] = target: Microtubule-associated protein tau (Homo sapiens, UniProt P10636); assay: Binding affinity to recombinant human tau (441 amino acid residues) aggregates expressed in Escherichia coli assessed as apparent dissociation constant after 30 mins by fluorescence spectroscopic analysis; conditions: read-out: Kd(app)
Chain of Microtubule-associated protein tau (P10636 whole entry): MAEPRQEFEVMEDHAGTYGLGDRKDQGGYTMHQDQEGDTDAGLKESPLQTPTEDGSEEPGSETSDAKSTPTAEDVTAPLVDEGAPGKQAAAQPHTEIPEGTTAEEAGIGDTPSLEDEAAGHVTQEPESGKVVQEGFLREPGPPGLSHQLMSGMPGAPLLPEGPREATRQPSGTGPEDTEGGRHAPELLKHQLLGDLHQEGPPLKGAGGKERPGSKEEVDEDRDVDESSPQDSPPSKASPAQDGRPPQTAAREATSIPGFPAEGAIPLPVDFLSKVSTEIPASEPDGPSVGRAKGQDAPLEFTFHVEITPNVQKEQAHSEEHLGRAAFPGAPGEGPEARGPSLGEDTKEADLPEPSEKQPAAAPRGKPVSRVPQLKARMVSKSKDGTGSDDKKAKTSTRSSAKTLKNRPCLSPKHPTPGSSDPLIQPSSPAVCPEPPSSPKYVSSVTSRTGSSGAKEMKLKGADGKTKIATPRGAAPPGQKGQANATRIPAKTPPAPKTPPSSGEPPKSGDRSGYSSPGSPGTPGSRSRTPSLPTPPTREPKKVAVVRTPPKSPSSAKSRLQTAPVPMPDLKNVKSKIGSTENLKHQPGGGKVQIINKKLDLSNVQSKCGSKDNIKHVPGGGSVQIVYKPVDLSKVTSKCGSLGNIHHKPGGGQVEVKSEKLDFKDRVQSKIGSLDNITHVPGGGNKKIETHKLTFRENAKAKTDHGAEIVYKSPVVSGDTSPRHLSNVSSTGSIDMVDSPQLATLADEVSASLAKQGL
Procedure, shortened: (§1)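 Tau: human 441-aa tau expressed in E. coli, aggregated at 1 mg/mL in MES buffer pH 6.8 with 0.1 mg/mL heparin, 37 °C for 3 days with shaking. Abeta1-42 aggregated at 0.25 mg/mL in PBS pH 7.4, 37 °C for 42 h with shaking. Aggregates at final 10 µg/mL were incubated with ligand (final 0.02–10 µM) for 30 min at room temperature. Apparent Kd was taken from fluorescence saturation curves at ex 440 nm, em 510 nm (tau) or em 480 nm (Abeta). Mean ± SEM of six independent experiments.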

[2] = target: Amyloid-beta precursor protein (Homo sapiens, UniProt P05067); assay: Binding affinity to amyloid beta (1 to 42) (unknown origin) aggregates assessed as apparent dissociation constant after 30 mins by fluorescence spectroscopic analysis; conditions: read-out: Kd(app); procedure, shortened: as §1
Chain of Amyloid-beta precursor protein (P05067 whole entry): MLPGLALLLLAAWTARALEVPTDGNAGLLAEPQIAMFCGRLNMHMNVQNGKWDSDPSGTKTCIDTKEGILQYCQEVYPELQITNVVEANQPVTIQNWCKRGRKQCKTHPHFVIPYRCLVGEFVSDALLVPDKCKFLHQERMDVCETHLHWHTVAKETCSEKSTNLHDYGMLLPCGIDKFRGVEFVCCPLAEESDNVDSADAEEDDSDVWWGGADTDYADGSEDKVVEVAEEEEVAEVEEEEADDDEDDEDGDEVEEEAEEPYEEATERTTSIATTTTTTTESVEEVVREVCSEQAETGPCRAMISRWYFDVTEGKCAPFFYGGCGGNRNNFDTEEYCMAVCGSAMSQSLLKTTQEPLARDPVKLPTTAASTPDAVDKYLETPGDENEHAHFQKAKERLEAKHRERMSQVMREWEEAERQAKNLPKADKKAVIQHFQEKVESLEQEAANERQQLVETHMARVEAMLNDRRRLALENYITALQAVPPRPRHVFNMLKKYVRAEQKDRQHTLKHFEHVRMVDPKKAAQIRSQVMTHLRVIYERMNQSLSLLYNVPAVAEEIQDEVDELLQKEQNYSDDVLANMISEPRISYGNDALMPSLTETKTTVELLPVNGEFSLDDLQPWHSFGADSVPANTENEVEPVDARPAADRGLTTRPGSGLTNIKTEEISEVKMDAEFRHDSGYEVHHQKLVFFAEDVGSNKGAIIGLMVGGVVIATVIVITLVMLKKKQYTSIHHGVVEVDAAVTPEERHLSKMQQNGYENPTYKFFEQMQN

Homo sapiens = species on record: Homo sapiens; assay: Selectivity ratio of Kd(app) for amyloid beta (1 to 42) (unknown origin) aggregates to Kd(app) for recombinant human tau (441 amino acid residues) aggregates
Procedure, shortened: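 Human 441-aa tau, expressed in E. coli, was aggregated at 1 mg/mL (MES pH 6.8, 0.1 mg/mL heparin, 37 °C, 3 days, shaking). Aβ1–42 was aggregated at 0.25 mg/mL (PBS pH 7.4, 37 °C, 42 h). Aggregates were incubated 30 min at room temperature with ligand, and fluorescence read at ex 440 nm, em 510 nm (tau) or 480 nm (Aβ). Apparent Kd came from saturation curves over six independent experiments, and the ratio is Kd(Aβ)/Kd(tau).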

Liver [3] = assay: Biodistribution in ddY mouse liver at 13.2 to 20.6 kBq, iv measured at 10 mins by gamma counting analysis; type: ADME, organism-based; conditions: in vivo
Procedure, shortened: (§2)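 Male ddY mice, 5 weeks old, received the 125I-labelled tracer (13.2–20.6 kBq) intravenously in the tail vein, in 100 µL saline containing ethanol. Animals were sacrificed at 2, 10, 30 and 60 min. Tissue radioactivity is expressed as %ID/g, mean (SD) of 5 animals.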

Intestine [4] = assay: Biodistribution in ddY mouse intestine at 13.2 to 20.6 kBq, iv measured at 60 mins by gamma counting analysis; type: ADME, organism-based; conditions: in vivo, 1 h; procedure, shortened: as §2
Blood [5] = assay: Biodistribution in ddY mouse blood at 13.2 to 20.6 kBq, iv measured at 30 mins by gamma counting analysis; type: ADME, organism-based; conditions: in vivo, 0.5 h; procedure, shortened: as §2
Spleen [6] = assay: Biodistribution in ddY mouse spleen at 13.2 to 20.6 kBq, iv measured at 10 mins by gamma counting analysis; type: ADME, organism-based; conditions: in vivo; procedure, shortened: as §2
Blood [7] = assay: Biodistribution in ddY mouse blood at 13.2 to 20.6 kBq, iv measured at 10 mins by gamma counting analysis; type: ADME, organism-based; conditions: in vivo; procedure, shortened: as §2
Pancreas [8] = assay: Biodistribution in ddY mouse pancreas at 13.2 to 20.6 kBq, iv measured at 30 mins by gamma counting analysis; type: ADME, organism-based; conditions: in vivo, 0.5 h; procedure, shortened: as §2
Stomach [9] = assay: Biodistribution in ddY mouse stomach at 13.2 to 20.6 kBq, iv measured per organ at 10 mins by gamma counting analysis; type: ADME, organism-based; conditions: in vivo
Procedure, shortened: (§3)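 Male ddY mice, 5 weeks old, were injected in the tail vein with the 125I tracer (13.2–20.6 kBq) in 100 µL saline containing ethanol. Sacrifice at 2, 10, 30 and 60 min. Stomach radioactivity is expressed as %ID per whole organ, mean (SD) of 5 animals.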

Lung [10] = assay: Biodistribution in ddY mouse lung at 13.2 to 20.6 kBq, iv measured at 2 mins by gamma counting analysis; type: ADME, organism-based; conditions: in vivo; procedure, shortened: as §2
Blood [11] = assay: Biodistribution in ddY mouse blood at 13.2 to 20.6 kBq, iv measured at 60 mins by gamma counting analysis; type: ADME, organism-based; conditions: in vivo, 1 h; procedure, shortened: as §2
Blood [12] = assay: Biodistribution in ddY mouse blood at 13.2 to 20.6 kBq, iv measured at 2 mins by gamma counting analysis; type: ADME, organism-based; conditions: in vivo; procedure, shortened: as §2
Brain [13] = assay: Biodistribution in ddY mouse brain at 13.2 to 20.6 kBq, iv measured at 30 mins by gamma counting analysis; type: ADME, organism-based; conditions: in vivo, 0.5 h; procedure, shortened: as §2
[14] = 1-Octanol-PBS buffer partition coefficient, log P of the compound at 0.37 MBq after 2 mins by gamma counting analysis; type: physicochemical
Brain [15] = assay: Ratio of drug level in ddY mouse brain at 13.2 to 20.6 kBq, iv measured at 2 mins to drug level in ddY mouse brain at 13.2 to 20.6 kBq, iv measured at 60 mins; type: ADME, organism-based; conditions: in vivo
Procedure, shortened: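 Tail-vein injection of the 125I tracer (13.2–20.6 kBq, saline with ethanol) into male 5-week-old ddY mice. The ratio is brain uptake (%ID/g) at 2 min divided by brain uptake at 60 min, from groups of 5 animals.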

Heart [16] = assay: Biodistribution in ddY mouse heart at 13.2 to 20.6 kBq, iv measured at 10 mins by gamma counting analysis; type: ADME, organism-based; conditions: in vivo; procedure, shortened: as §2
Intestine [17] = assay: Biodistribution in ddY mouse intestine at 13.2 to 20.6 kBq, iv measured at 2 mins by gamma counting analysis; type: ADME, organism-based; conditions: in vivo; procedure, shortened: as §2
Liver [18] = assay: Biodistribution in ddY mouse liver at 13.2 to 20.6 kBq, iv measured at 60 mins by gamma counting analysis; type: ADME, organism-based; conditions: in vivo, 1 h; procedure, shortened: as §2
Intestine [19] = assay: Biodistribution in ddY mouse intestine at 13.2 to 20.6 kBq, iv measured at 30 mins by gamma counting analysis; type: ADME, organism-based; conditions: in vivo, 0.5 h; procedure, shortened: as §2
Pancreas [20] = assay: Biodistribution in ddY mouse pancreas at 13.2 to 20.6 kBq, iv measured at 10 mins by gamma counting analysis; type: ADME, organism-based; conditions: in vivo; procedure, shortened: as §2
Stomach [21] = assay: Biodistribution in ddY mouse stomach at 13.2 to 20.6 kBq, iv measured per organ at 30 mins by gamma counting analysis; type: ADME, organism-based; conditions: in vivo, 0.5 h; procedure, shortened: as §3
Heart [22] = assay: Biodistribution in ddY mouse heart at 13.2 to 20.6 kBq, iv measured at 2 mins by gamma counting analysis; type: ADME, organism-based; conditions: in vivo; procedure, shortened: as §2
Lung [23] = assay: Biodistribution in ddY mouse lung at 13.2 to 20.6 kBq, iv measured at 60 mins by gamma counting analysis; type: ADME, organism-based; conditions: in vivo, 1 h; procedure, shortened: as §2
Brain [24] = assay: Biodistribution in ddY mouse brain at 13.2 to 20.6 kBq, iv measured at 10 mins by gamma counting analysis; type: ADME, organism-based; conditions: in vivo; procedure, shortened: as §2
Spleen [25] = assay: Biodistribution in ddY mouse spleen at 13.2 to 20.6 kBq, iv measured at 30 mins by gamma counting analysis; type: ADME, organism-based; conditions: in vivo, 0.5 h; procedure, shortened: as §2
Liver [26] = assay: Biodistribution in ddY mouse liver at 13.2 to 20.6 kBq, iv measured at 30 mins by gamma counting analysis; type: ADME, organism-based; conditions: in vivo, 0.5 h; procedure, shortened: as §2
Kidney [27] = assay: Biodistribution in ddY mouse kidney at 13.2 to 20.6 kBq, iv measured at 60 mins by gamma counting analysis; type: ADME, organism-based; conditions: in vivo, 1 h; procedure, shortened: as §2
Heart [28] = assay: Biodistribution in ddY mouse heart at 13.2 to 20.6 kBq, iv measured at 30 mins by gamma counting analysis; type: ADME, organism-based; conditions: in vivo, 0.5 h; procedure, shortened: as §2
Kidney [29] = assay: Biodistribution in ddY mouse kidney at 13.2 to 20.6 kBq, iv measured at 2 mins by gamma counting analysis; type: ADME, organism-based; conditions: in vivo; procedure, shortened: as §2
Heart [30] = assay: Biodistribution in ddY mouse heart at 13.2 to 20.6 kBq, iv measured at 60 mins by gamma counting analysis; type: ADME, organism-based; conditions: in vivo, 1 h; procedure, shortened: as §2
Lung [31] = assay: Biodistribution in ddY mouse lung at 13.2 to 20.6 kBq, iv measured at 30 mins by gamma counting analysis; type: ADME, organism-based; conditions: in vivo, 0.5 h; procedure, shortened: as §2
Kidney [32] = assay: Biodistribution in ddY mouse kidney at 13.2 to 20.6 kBq, iv measured at 30 mins by gamma counting analysis; type: ADME, organism-based; conditions: in vivo, 0.5 h; procedure, shortened: as §2
Pancreas [33] = assay: Biodistribution in ddY mouse pancreas at 13.2 to 20.6 kBq, iv measured at 60 mins by gamma counting analysis; type: ADME, organism-based; conditions: in vivo, 1 h; procedure, shortened: as §2
Spleen [34] = assay: Biodistribution in ddY mouse spleen at 13.2 to 20.6 kBq, iv measured at 2 mins by gamma counting analysis; type: ADME, organism-based; conditions: in vivo; procedure, shortened: as §2
Kidney [35] = assay: Biodistribution in ddY mouse kidney at 13.2 to 20.6 kBq, iv measured at 10 mins by gamma counting analysis; type: ADME, organism-based; conditions: in vivo; procedure, shortened: as §2
Stomach [36] = assay: Biodistribution in ddY mouse stomach at 13.2 to 20.6 kBq, iv measured per organ at 2 mins by gamma counting analysis; type: ADME, organism-based; conditions: in vivo; procedure, shortened: as §3
Spleen [37] = assay: Biodistribution in ddY mouse spleen at 13.2 to 20.6 kBq, iv measured at 60 mins by gamma counting analysis; type: ADME, organism-based; conditions: in vivo, 1 h; procedure, shortened: as §2
Intestine [38] = assay: Biodistribution in ddY mouse intestine at 13.2 to 20.6 kBq, iv measured at 10 mins by gamma counting analysis; type: ADME, organism-based; conditions: in vivo; procedure, shortened: as §2
Brain [39] = assay: Biodistribution in ddY mouse brain at 13.2 to 20.6 kBq, iv measured at 2 mins by gamma counting analysis; type: ADME, organism-based; conditions: in vivo; procedure, shortened: as §2
Pancreas [40] = assay: Biodistribution in ddY mouse pancreas at 13.2 to 20.6 kBq, iv measured at 2 mins by gamma counting analysis; type: ADME, organism-based; conditions: in vivo; procedure, shortened: as §2
Brain [41] = assay: Biodistribution in ddY mouse brain at 13.2 to 20.6 kBq, iv measured at 60 mins by gamma counting analysis; type: ADME, organism-based; conditions: in vivo, 1 h; procedure, shortened: as §2
Lung [42] = assay: Biodistribution in ddY mouse lung at 13.2 to 20.6 kBq, iv measured at 10 mins by gamma counting analysis; type: ADME, organism-based; conditions: in vivo; procedure, shortened: as §2
Liver [43] = assay: Biodistribution in ddY mouse liver at 13.2 to 20.6 kBq, iv measured at 2 mins by gamma counting analysis; type: ADME, organism-based; conditions: in vivo; procedure, shortened: as §2
Stomach [44] = assay: Biodistribution in ddY mouse stomach at 13.2 to 20.6 kBq, iv measured per organ at 60 mins by gamma counting analysis; type: ADME, organism-based; conditions: in vivo, 1 h; procedure, shortened: as §3

## CNc1ccc(/C=C/c2nc3ccc(I)cc3[nH]2)cc1
[1]
  Kd: 450 nM
[2]
  Kd: 420 nM
Homo sapiens
  Selectivity ratio: 0.93

## CNc1ccc(/C=C/c2nc3ccc([125I])cc3[nH]2)cc1
Liver [3]
  Drug uptake: 23.2 % ID/g
Intestine [4]
  Drug uptake: 30 % ID/g
Blood [5]
  Drug uptake: 2.19 % ID/g
Spleen [6]
  Drug uptake: 4.9 % ID/g
Blood [7]
  Drug uptake: 2.76 % ID/g
Pancreas [8]
  Drug uptake: 0.92 % ID/g
Stomach [9]
  Drug uptake: 4.88 %ID
Lung [10]
  Drug uptake: 7.13 % ID/g
Blood [11]
  Drug uptake: 1.37 % ID/g
Blood [12]
  Drug uptake: 3.65 % ID/g
Brain [13]
  Drug uptake: 0.36 % ID/g
[14]
  logP at 2 min: 2
Brain [15]
  Ratio: 29.4
Heart [16]
  Drug uptake: 2.8 % ID/g
Intestine [17]
  Drug uptake: 4.96 % ID/g
Liver [18]
  Drug uptake: 11 % ID/g
Intestine [19]
  Drug uptake: 28.4 % ID/g
Pancreas [20]
  Drug uptake: 2.58 % ID/g
Stomach [21]
  Drug uptake: 4.65 %ID
Heart [22]
  Drug uptake: 6.68 % ID/g
Lung [23]
  Drug uptake: 1.32 % ID/g
Brain [24]
  Drug uptake: 1.42 % ID/g
Spleen [25]
  Drug uptake: 3.13 % ID/g
Liver [26]
  Drug uptake: 16 % ID/g
Kidney [27]
  Drug uptake: 2.02 % ID/g
Heart [28]
  Drug uptake: 1.28 % ID/g
Kidney [29]
  Drug uptake: 11.2 % ID/g
Heart [30]
  Drug uptake: 0.74 % ID/g
Lung [31]
  Drug uptake: 1.93 % ID/g
Kidney [32]
  Drug uptake: 3.07 % ID/g
Pancreas [33]
  Drug uptake: 0.51 % ID/g
Spleen [34]
  Drug uptake: 5.19 % ID/g
Kidney [35]
  Drug uptake: 5.85 % ID/g
Stomach [36]
  Drug uptake: 2.31 %ID
Spleen [37]
  Drug uptake: 1.74 % ID/g
Intestine [38]
  Drug uptake: 11.5 % ID/g
Brain [39]
  Drug uptake: 4.11 % ID/g
Pancreas [40]
  Drug uptake: 6.8 % ID/g
Brain [41]
  Drug uptake: 0.14 % ID/g
Lung [42]
  Drug uptake: 3.55 % ID/g
Liver [43]
  Drug uptake: 19.9 % ID/g
Stomach [44]
  Drug uptake: 2.97 %ID
